The source of these data is publication PMC5908721 (Journal of medicinal chemistry, 2018).

Series [1] has as its system MV4-11 cells. Kind of series: Western blot analysis in MV4-11 cells. The class given is cell-based. Particulars: for Level of HDAC6: ≥0.5 μM 13e or 5 μM SAHA. Put shortly: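 MV4-11 cells (1,500,000/well) are grown 12 h, then treated with test compound, mainly for 24 h (0.25–2 μM; 5 μM SAHA as reference). For p53, 0.5 μM is given for 6 or 12 h, and bortezomib is co-treated for 6 h. Cells are lysed in RIPA, sonicated, centrifuged, BCA-normalized, and run on 4–12% Bis-Tris gels. Blots are probed overnight at 4 °C with primary antibodies (1/1000), with actin as loading control (n ≥ 2).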
(In general: Immunoblotting shows a protein as a band on a membrane.)

The conditions of series [2]: clinical use; cited from earlier work.
Series [3] has as its target T1, HDAC2 (Homo sapiens, UniProt Q92769). The experiment in a line: Recombinant HDAC Vmax study. The class given is biochemical. The settings on record: 2 h preincubation. Put shortly:
(§1)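 Recombinant human HDAC is incubated with inhibitor dilutions in HDAC buffer for 2 h at 30 °C. Serially diluted Boc-Lys(acetyl)-AMC is then added. After 2 h, the reaction is quenched with trypsin (5 mg/mL) plus 1 μM TSA solution, and fluorescence is read at 360/460 nm. Vmax and Km come from a Michaelis–Menten fit, and Lineweaver–Burk double-reciprocal plots are derived from them.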

Series [4] addresses T2, HDAC3 (Homo sapiens, UniProt O15379). Kind of series: Recombinant HDAC Vmax study. It counts as biochemical. The settings on record: 2 h preincubation. The method, boiled down:
as §1

Series [5] has as its target T2, HDAC3. The experiment in a line: In vitro HDACs inhibition fluorescence assay, HDAC3. It counts as biochemical. The settings on record: preincubation 15, 30, 60, 90 min.
For series [6], the target named is T3, HDAC1 (Homo sapiens, UniProt Q13547). Kind of series: In vitro HDACs inhibition fluorescence assay, HDAC1. The class given is biochemical. The settings on record: preincubation 15, 30, 60, 90 min. The method, boiled down: (§2)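 Recombinant HDAC enzyme is preincubated with serial test-compound concentrations at 30 °C for 15, 30, 60 or 90 min. Boc-Lys(acetyl)-AMC is added for 2 h at 30 °C. The reaction is stopped with a trypsin/trichostatin A developer, and fluorescence is read after 30 min (ex 360/em 460 nm). Inhibition is taken relative to control wells, and IC50 comes from a variable-slope log(inhibitor)–normalized response fit.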

Series [7] deals with T1, HDAC2. Kind of series: In vitro HDACs inhibition fluorescence assay, HDAC2. The settings on record: preincubation 15, 30, 60, 90 min. It counts as biochemical. Put shortly: as §2
In series [8] the target is T3, HDAC1. The experiment in a line: Recombinant HDAC Vmax study. The class given is biochemical. Particulars: 2 h preincubation.
For series [9], the system named is MV4-11 cells. The experiment in a line: Cell cycle analysis in MV4-11 cells. The class given is cell-based. The settings on record: MV4-11, 24 h. The method, boiled down:
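MV4-11 cells plated at 1,500,000 per well in six-well plates, grown 12 h, then exposed to test compound for 24 h. Cells were PBS-washed, fixed overnight at 4 °C in cold 75% ethanol, and washed twice in cold PBS. They were RNase A-treated at 37 °C for 30 min, stained with 50 μg/mL propidium iodide (30 min, 4 °C), and analysed by flow cytometry. Representative of n ≥ 2 experiments.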

A further series has as its target T4, APN/CD13 (Sus scrofa, UniProt P15145).
T4 sequence (P15145 1-963): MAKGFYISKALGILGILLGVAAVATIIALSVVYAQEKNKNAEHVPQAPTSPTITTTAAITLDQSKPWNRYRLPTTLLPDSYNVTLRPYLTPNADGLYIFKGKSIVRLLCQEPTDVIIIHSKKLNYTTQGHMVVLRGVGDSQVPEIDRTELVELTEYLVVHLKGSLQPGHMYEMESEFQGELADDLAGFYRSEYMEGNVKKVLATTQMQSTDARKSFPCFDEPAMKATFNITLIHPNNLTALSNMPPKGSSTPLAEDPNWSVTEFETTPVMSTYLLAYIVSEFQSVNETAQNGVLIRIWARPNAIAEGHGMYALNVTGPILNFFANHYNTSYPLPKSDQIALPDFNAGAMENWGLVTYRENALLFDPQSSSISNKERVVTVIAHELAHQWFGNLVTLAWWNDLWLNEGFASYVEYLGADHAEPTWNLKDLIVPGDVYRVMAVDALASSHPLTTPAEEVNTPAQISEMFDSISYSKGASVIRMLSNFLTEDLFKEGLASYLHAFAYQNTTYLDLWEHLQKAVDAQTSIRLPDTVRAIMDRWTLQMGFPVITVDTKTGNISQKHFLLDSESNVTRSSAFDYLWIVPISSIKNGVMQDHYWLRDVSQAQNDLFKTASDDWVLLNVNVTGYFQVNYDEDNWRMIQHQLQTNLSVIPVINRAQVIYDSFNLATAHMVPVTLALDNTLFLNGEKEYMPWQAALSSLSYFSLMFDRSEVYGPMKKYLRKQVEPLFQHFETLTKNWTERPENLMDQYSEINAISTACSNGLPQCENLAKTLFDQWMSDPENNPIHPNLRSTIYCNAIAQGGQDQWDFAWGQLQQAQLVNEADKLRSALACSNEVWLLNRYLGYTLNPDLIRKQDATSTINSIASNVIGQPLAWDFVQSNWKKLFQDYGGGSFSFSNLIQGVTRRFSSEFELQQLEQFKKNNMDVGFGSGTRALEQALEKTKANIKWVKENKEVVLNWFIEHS
Kind of series: CD13 inhibition assay. The class given is biochemical, porcine. The method, boiled down: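 Porcine kidney microsomal aminopeptidase (CD13) is added to test compound at various concentrations. After 5 min, L-leucine-p-nitroanilide substrate is added, and the mix is incubated at 37 °C for 30 min. Absorbance is then read at 405 nm.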

Another series deals with MMP-2/MMP-9. The experiment in a line: MMP-2/MMP-9 inhibitory activity. The class given is biochemical. Particulars: read-out: MMP-2/MMP-9, no inhibition at concentrations up to. Put shortly:
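Gelatinase (MMP-2/MMP-9) fluorogenic kit assay. Test compound is added as a 100 μM solution (before mixing), alongside a 40 μM reference MMP inhibitor. Enzyme diluted in activation buffer is added for 10–15 min, then substrate. The mix is incubated at 37 °C for 2 h, and fluorescence is read at ex 320/em 405 nm.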

The subject of series [10] is MV4-11 cells. The experiment in a line: MV4-11 EC50 analysis / cell viability. It counts as cell-based.
Series [11] has as its system PC-3 cells. The experiment in a line: PC-3 cell morphology, phase-contrast light microscope. The class given is cell-based. Particulars: 48 h. Put shortly:
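PC-3 cells in culture flasks are exposed for 48 h to 2 or 10 μM test compound or DMSO vehicle. Cell morphology and attachment are then examined by phase-contrast light microscopy (n ≥ 2).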

The subject of series [12] is PC-3 cells. Kind of series: PC-3 EC50 analysis / cell viability. The class given is cell-based. Particulars: 24 and 48 h.
Series [13] relates to PC-3 cells. Kind of series: Western blot analysis in PC-3 cells. The class given is cell-based. The settings on record: PC-3, 24 h. The method, boiled down: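 PC-3 cells (300,000 per well, six-well) grown 12 h, then given test compound at 1 and 2 μM for 24 h; 5 μM reference HDAC inhibitor as positive control. RIPA lysates were sonicated, cleared at 4 °C, and BCA-normalised. Proteins were separated on 4–12% Bis-Tris gels in MES buffer. Primary antibodies were used at 1/1000 overnight at 4 °C, with actin as loading control. Representative of n ≥ 2 experiments.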

Series [14] deals with PC-3 cells. Kind of series: Cell cycle analysis in PC-3 cells. Particulars: PC-3, 24 h. It counts as cell-based. Put shortly:
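PC-3 cells (300,000/well) are grown 12 h, then treated with test compound at various concentrations for 24 h. Cells are harvested, PBS-washed, fixed overnight in 75% cold ethanol at 4 °C, and washed in cold PBS. They are then treated with RNase A at 37 °C for 30 min and stained with propidium iodide (50 μg/mL in PBS) for 30 min at 4 °C. DNA content is read by flow cytometry (n ≥ 2).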

Molecules are shown by their SMILES. pIC50: −log10 of the molar value. A value given as a limit tells only on which side of the number the result lay.

T2 sequence (O15379 whole entry): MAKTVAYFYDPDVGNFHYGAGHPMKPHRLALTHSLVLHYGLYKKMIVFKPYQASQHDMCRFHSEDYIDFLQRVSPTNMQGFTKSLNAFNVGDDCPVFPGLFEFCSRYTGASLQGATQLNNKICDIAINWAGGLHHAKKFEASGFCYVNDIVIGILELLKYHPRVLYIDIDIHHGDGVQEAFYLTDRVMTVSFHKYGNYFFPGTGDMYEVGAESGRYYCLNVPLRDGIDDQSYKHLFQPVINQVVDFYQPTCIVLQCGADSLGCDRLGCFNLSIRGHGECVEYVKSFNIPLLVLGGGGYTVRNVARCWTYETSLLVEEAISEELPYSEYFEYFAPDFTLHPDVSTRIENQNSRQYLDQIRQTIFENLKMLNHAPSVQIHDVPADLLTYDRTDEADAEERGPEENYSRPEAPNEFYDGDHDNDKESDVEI
T2 sequence (Q9Y618 395-489 partner limits assumed): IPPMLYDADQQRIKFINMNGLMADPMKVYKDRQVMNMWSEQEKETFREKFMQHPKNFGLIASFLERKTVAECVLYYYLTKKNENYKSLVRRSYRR
T3 sequence (Q13547 whole entry): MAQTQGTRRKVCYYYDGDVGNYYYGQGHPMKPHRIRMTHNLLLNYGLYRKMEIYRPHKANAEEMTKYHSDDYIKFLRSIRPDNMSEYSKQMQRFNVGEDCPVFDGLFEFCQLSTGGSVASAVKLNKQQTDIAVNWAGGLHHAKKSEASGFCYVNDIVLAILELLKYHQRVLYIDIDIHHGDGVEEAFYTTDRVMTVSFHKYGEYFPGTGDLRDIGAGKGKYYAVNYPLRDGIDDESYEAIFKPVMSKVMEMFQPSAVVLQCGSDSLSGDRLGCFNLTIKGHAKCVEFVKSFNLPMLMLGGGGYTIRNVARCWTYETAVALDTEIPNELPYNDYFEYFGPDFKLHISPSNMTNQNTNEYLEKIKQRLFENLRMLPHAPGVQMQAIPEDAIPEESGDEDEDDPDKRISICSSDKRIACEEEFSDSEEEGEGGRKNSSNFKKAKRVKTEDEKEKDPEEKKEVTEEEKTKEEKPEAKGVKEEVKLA
T1 sequence (Q92769 whole entry): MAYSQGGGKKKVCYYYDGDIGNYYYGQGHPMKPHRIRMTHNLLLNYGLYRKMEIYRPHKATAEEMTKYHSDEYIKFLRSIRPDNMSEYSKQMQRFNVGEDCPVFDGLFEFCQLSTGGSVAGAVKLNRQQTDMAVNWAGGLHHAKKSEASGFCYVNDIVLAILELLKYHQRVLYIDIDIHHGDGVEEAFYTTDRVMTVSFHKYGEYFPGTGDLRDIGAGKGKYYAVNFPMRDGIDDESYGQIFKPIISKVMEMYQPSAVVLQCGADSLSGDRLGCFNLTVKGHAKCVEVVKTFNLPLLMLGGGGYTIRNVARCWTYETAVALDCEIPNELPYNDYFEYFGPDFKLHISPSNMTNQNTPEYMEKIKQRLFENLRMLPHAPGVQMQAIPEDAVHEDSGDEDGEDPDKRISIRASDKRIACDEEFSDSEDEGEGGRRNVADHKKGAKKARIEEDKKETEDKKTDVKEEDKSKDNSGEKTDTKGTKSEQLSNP

Regarding `CC(C)C[C@H](NC(=O)[C@H](Cc1ccccc1)NC(=O)c1cnccn1)B(O)O` [bortezomib, reference compound], the “Effect on p53 degradation upon hydrazide HDAC inhibitor treatment” value in the series on MV4-11 cells [1] (MV4-11, 6 h treatment) is listed as “blocks this degradation”.
Take `NNC(=O)c1ccncc1` [isoniazid]: in series [2], the Rate of hepatotoxicity is given as 0.5–2% and the “Rate of lethal hepatotoxicity” value is reported as 1/25000.
Take `COc1ccc(C(=O)N[C@@H](Cc2c[nH]c3ccccc23)C(=O)NCc2ccc(C(=O)Nc3ccccc3N)cc2)cc1` [Compound 11a, (S)-4-((3-(1H-indol-3-yl)-2-(4-methoxybenzamido)propanamido)-methyl)-N-(2-aminophenyl)benzamide, reference compound]: at HDAC2 [3], the “Type of inhibition of HDAC2 (Lineweaver-Burke analysis)” value was “mixed-type inhibition”. At HDAC3 [4], the “Type of inhibition of HDAC3 (Lineweaver-Burke analysis)” value was “mixed-type inhibition”. Besides, on HDAC3 [5], the “Time dependence of HDAC3 inhibition” value is reported as “time-dependent inhibition”. Further, the “Time dependence of HDAC1 inhibition” value at HDAC1 [6] is reported as “time-dependent inhibition”. Also, the “Time dependence of HDAC2 inhibition” value at HDAC2 [7] is “time-dependent inhibition”. For the same compound, the “Type of inhibition of HDAC1 (Lineweaver-Burke analysis)” value on HDAC1 [8] is listed as “competitive inhibition”.
In the case of `CCCNNC(=O)c1ccc(CNC(=O)[C@H](Cc2c[nH]c3ccccc23)NC(=O)c2ccc(OC)cc2)cc1` [Compound 13b, (S)-N-(3-(1H-Indol-3-yl)-1-oxo-1-((4-(2-propylhydrazine-1-carbonyl)benzyl)amino)propan-2-yl)-4-methoxybenzamide], the “Type of inhibition of HDAC2 (Lineweaver-Burke analysis)” value on HDAC2 [3] was “mixed inhibition”. Also, the “Type of inhibition of HDAC3 (Lineweaver-Burke analysis)” value at HDAC3 [4] is “mixed inhibition”. For the same compound, the “Time dependence of HDAC3 inhibition” value on HDAC3 [5] is listed as “time-dependent inhibition”. Further, on HDAC1 [6], the “Time dependence of HDAC1 inhibition” value was “time-dependent inhibition”. For the same compound, on HDAC2 [7], the “Time dependence of HDAC2 inhibition” value is “time-dependent inhibition”. For the same compound, the “Type of inhibition of HDAC1 (Lineweaver-Burke analysis)” value on HDAC1 [8] was “mixed inhibition”.
`O=C(CCCCCCC(=O)Nc1ccccc1)NO` [SAHA, vorinostat, reference compound]: the “Level of HDAC6” value in the series on MV4-11 cells [1] (MV4-11, 24 h) was “nearly absent”.
`CCCNNC(=O)c1ccc(NC(=O)[C@H](Cc2c[nH]c3ccccc23)NC(=O)c2ccc(OC)cc2)cc1` [Compound 13e, (S)-N-(3-(1H-Indol-3-yl)-1-oxo-1-((4-(2-propylhydrazine-1-carbonyl)phenyl)amino)propan-2-yl)-4-methoxybenzamide]: the Cell cycle effect result was “induced G1/S and sub-G1 cell cycle arrest” in the series with MV4-11 cells [9]; “triggered G2/M arrest” with PC-3 cells [14]. Moreover, the pIC50 on APN/CD13 and on MMP-2/MMP-9 was less than 4.30 throughout. In addition, in the series on MV4-11 cells [10] (10 and 2 μM, 24 and 48 h), the “Viable MV4-11 cell population over time (resorufin fluorescence)” value is reported as “decreased with time”. The MV4-11 cell death entry in the series on MV4-11 cells [10] (48 h treatment at high concentration) is listed as “almost all MV4-11 cells were dead”. In addition, the “MV4-11 antiproliferative activity, times higher than 13b” value in the series on MV4-11 cells [10] (vs 13b) is given as 4.1 times. For the same compound, the PC-3 cell morphology entry was “did not obviously affect cell morphology” with PC-3 cells [11] (2 μM); “cells were still alive and attached to the culture flask” in the series on PC-3 cells [11] (10 μM). Besides, the figures for the “Viable PC-3 cell population over time (resorufin fluorescence)” value with PC-3 cells [12] (2 μM) and in the series with PC-3 cells [12] (10 μM) were “slightly increased” and “remained unchanged”, respectively. For the same compound, the HDAC1 level result in the series with PC-3 cells [13] was “did not induce down-regulation of class I HDAC1”; with MV4-11 cells [1] (MV4-11, 24 h), “did not induce down-regulation of class I HDAC1”. The “Cleavage of pro-caspase3 / PARP (apoptosis)” value is “no observed cleavage of pro-caspase3 or PARP” with PC-3 cells [13] (1 and 2 μM); “caused the cleavage of inactive pro-caspase3” in the series with MV4-11 cells [1] (MV4-11, 24 h, 1 and 2 μM). In addition, in the series with PC-3 cells [13] (1 and 2 μM), the “HDAC6 level and acetylated tubulin level” value is “did not induce down-regulation of HDAC6 nor increase the level of acetylated tubulin”. For the same compound, the “Treatment time required for HDAC6 repression” value in the series with MV4-11 cells [1] (MV4-11) is listed as “more than 12 h”. In the series on MV4-11 cells [1] (MV4-11, 0.5 μM), the “Time to degradation of p53” value is listed as not above 6 h. In addition, the Level of acetyl-tubulin result in the series with MV4-11 cells [1] (MV4-11, 24 h) was “increased”. Also, in the series with MV4-11 cells [1] (MV4-11, 24 h, 0.25-2 μM), the “Level of acetylated histone H3” value was “markedly increase”. Further, in the series with MV4-11 cells [1] (MV4-11, 24 h, 0.25-2 μM), the “Level of acetylated histone H4” value is reported as “markedly increase”. Further, the “Level of HDAC6” value in the series with MV4-11 cells [1] (MV4-11, 24 h) is on record as “nearly absent”.
